Results as given in ChEMBL document CHEMBL1629438, “Selective peroxisome proliferator-activated receptor δ isosteric selenium agonists as potent anti-atherogenic agents in vivo” (Bioorg Med Chem Lett, 2010).
Activity calls are given as the source filed them. No cut-off for these calls is given here.

What was measured:
[1] = target: T1, Peroxisome proliferator-activated receptor gamma (Homo sapiens, UniProt P37231); experiment: Agonist activity at human PPAR-gamma expressed in african green monkey CV-1 cells after 24 hrs by luciferase reporter gene assay; assay type: functional, cell-based
T1 sequence (P37231 whole entry): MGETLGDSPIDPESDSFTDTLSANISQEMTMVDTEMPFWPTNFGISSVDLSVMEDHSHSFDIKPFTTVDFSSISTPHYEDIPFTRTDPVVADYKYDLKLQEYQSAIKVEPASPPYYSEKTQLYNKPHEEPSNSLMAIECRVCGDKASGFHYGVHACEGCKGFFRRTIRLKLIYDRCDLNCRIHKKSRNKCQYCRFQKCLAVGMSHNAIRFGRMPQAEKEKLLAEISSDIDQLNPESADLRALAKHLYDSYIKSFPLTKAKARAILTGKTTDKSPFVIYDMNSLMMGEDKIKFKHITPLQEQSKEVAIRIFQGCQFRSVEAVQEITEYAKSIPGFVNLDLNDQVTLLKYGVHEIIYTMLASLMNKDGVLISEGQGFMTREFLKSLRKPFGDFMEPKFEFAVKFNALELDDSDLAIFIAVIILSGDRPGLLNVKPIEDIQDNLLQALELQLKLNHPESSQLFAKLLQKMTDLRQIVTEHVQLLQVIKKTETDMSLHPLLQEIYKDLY

[2] = target: T2, Peroxisome proliferator-activated receptor delta (Homo sapiens, UniProt Q03181); experiment: Agonist activity at human PPAR-delta expressed in african green monkey CV-1 cells after 24 hrs by luciferase reporter gene assay; assay type: functional, cell-based
T2 sequence (Q03181 whole entry): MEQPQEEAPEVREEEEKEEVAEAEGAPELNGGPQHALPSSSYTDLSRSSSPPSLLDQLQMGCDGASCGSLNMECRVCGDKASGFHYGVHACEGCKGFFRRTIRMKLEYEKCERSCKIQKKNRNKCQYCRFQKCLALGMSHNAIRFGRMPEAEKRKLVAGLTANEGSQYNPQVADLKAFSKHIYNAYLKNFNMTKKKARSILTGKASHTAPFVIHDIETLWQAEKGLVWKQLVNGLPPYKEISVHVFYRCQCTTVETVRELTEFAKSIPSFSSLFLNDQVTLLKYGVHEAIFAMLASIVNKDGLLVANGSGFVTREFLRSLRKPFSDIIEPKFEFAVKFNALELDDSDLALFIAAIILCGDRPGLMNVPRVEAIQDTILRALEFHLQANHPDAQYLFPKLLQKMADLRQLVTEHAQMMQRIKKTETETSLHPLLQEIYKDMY
Outline: (§1)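 Cell-based co-transfection reporter assay, with EC50 values derived for each PPAR subtype.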

[3] = target: T3, Peroxisome proliferator-activated receptor alpha (Homo sapiens, UniProt Q07869); experiment: Agonist activity at human PPAR-alpha expressed in african green monkey CV-1 cells after 24 hrs by luciferase reporter gene assay; assay type: functional, cell-based; outline: as §1
T3 sequence (Q07869 whole entry): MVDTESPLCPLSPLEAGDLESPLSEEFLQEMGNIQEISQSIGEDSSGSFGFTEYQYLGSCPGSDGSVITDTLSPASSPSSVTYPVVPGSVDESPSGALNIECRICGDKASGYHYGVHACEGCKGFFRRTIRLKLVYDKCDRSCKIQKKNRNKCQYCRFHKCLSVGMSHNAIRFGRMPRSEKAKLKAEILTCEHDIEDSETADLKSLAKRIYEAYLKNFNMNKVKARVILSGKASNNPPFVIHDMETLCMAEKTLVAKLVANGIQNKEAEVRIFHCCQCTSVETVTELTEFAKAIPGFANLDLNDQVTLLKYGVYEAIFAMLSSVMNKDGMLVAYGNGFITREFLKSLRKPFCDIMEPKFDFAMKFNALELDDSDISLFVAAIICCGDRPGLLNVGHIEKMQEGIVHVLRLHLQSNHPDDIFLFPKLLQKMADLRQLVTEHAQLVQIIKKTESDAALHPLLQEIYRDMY

[4] = target: Peroxisome proliferator-activated receptor delta (Homo sapiens) (UniProt Q03181); experiment: Binding affinity to human PPAR-delta after 1 hr by TR-FRET assay
[5] = test system: Mus musculus; experiment: Toxicity in apolipoprotein E-deficient C57BL/6J mouse assessed as weight loss at 6 mg/kg; assay type: organism-based; design: dose 6 mg/kg; conditions: in vivo
[6] = test system: Mus musculus; experiment: Antiatherogenic effect in apoE-deficient mouse assessed as increase in HDL-cholesterol level at 2 mg/kg/day for 4 weeks
[7] = test system: Mus musculus; experiment: Effect on cholesterol homeostasis in HC/HF diet-fed apolipoprotein E-deficient C57BL/6J mouse assessed as effect on VCAM-1 gene expression at 2 mg/kg/day for 4 weeks by quantitative RT-PCR; assay type: functional, organism-based
Outline: (§2)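 Apoe-/- mice, eight weeks old, fed an atherogenic HC/HF diet (1.25% cholesterol, 21% fat) for 14 weeks. They received 2 mg/kg/day of test agent (n = 7) or vehicle (n = 6) over the final 4 weeks, then were compared with the vehicle group.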

[8] = test system: Mus musculus; experiment: Effect on cholesterol homeostasis in HC/HF diet-fed apolipoprotein E-deficient C57BL/6J mouse assessed as effect on MCP1 gene expression at 2 mg/kg/day for 4 weeks by quantitative RT-PCR; assay type: functional, organism-based; outline: as §2
[9] = target: T4, Peroxisome proliferator-activated receptor delta (Homo sapiens) (UniProt Q03181); experiment: Binding affinity to human PPAR-delta after 1 hr by TR-FRET assay
T4 sequence (whole entry): T2 sequence (Q03181 whole entry)

[10] = test system: Mus musculus; experiment: Toxicity in apolipoprotein E-deficient C57BL/6J mouse assessed as weight loss at 60 mg/kg; assay type: organism-based; design: dose 60 mg/kg; conditions: in vivo
[11] = test system: Mus musculus; experiment: Effect on cholesterol homeostasis in HC/HF diet-fed apolipoprotein E-deficient C57BL/6J mouse assessed as effect on CD36 gene expression at 2 mg/kg/day for 4 weeks by quantitative RT-PCR; assay type: functional, organism-based; outline: as §2
[12] = test system: Mus musculus; experiment: Toxicity in […] diet-fed apolipoprotein E-deficient C57BL/6J mouse assessed as increase in liver weight at 2 mg/kg/day for 4 weeks; assay type: organism-based; conditions: in vivo, 672 h; outline: as §2
[13] = test system: Mus musculus; experiment: Effect on cholesterol homeostasis in HC/HF diet-fed apolipoprotein E-deficient C57BL/6J mouse assessed as effect on Il-10 gene expression at 2 mg/kg/day for 4 weeks by quantitative RT-PCR; assay type: functional, organism-based; outline: as §2
[14] = test system: Mus musculus; experiment: Antiatherogenic effect in HC/HF diet-fed apolipoprotein E-deficient C57BL/6J mouse assessed as decrease in lesion fatty streak in aorta at 2 mg/kg/day for 4 weeks; assay type: functional; design: scale not given: the % may be the effect or the level left
Outline: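 ApoE-/- mice were 8 weeks old at start. They were fed an HC/HF atherogenic diet (1.25% cholesterol, 21% fat) for 14 weeks and dosed at 2 mg/kg/day over the last 4 weeks (treated n = 7, vehicle n = 6). Mice were weighed weekly. Lesion fatty streak extent was scored throughout the aorta against vehicle.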

[15] = test system: Mus musculus; experiment: Effect on cholesterol homeostasis in HC/HF diet-fed apolipoprotein E-deficient C57BL/6J mouse assessed as effect on ABCA1 gene expression at 2 mg/kg/day for 4 weeks by quantitative RT-PCR; assay type: functional, organism-based; outline: as §2
[16] = test system: Mus musculus; experiment: Toxicity in apolipoprotein E-deficient C57BL/6J mouse assessed as weight loss at 5 mg/kg; assay type: organism-based; design: dose 5 mg/kg; conditions: in vivo
[17] = target: T5, Peroxisome proliferator-activated receptor alpha (Mus musculus) (UniProt P23204); experiment: Agonist activity at mouse PPAR-alpha expressed in african green monkey CV-1 cells after 24 hrs by luciferase reporter gene assay; assay type: functional, cell-based
T5 sequence (whole entry): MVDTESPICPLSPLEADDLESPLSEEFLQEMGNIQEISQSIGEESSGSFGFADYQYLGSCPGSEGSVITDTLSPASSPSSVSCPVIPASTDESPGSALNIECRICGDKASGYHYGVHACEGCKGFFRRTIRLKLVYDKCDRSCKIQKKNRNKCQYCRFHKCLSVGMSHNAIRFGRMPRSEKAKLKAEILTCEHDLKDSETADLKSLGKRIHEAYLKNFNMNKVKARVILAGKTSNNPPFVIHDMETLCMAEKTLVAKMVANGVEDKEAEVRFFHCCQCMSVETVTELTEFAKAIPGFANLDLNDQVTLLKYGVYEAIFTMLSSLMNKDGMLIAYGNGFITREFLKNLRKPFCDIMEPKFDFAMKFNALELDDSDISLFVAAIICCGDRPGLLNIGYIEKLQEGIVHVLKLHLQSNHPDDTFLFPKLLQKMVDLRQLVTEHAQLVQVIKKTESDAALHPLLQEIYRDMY

[18] = test system: Mus musculus; experiment: Effect on cholesterol homeostasis in HC/HF diet-fed apolipoprotein E-deficient C57BL/6J mouse assessed as effect on ICAM-1 gene expression at 2 mg/kg/day for 4 weeks by quantitative RT-PCR; assay type: functional, organism-based; outline: as §2
[19] = test system: Mus musculus; experiment: Antiatherogenic effect in HC/HF diet-fed apolipoprotein E-deficient C57BL/6J mouse assessed as decrease in IL-6 gene expression at 2 mg/kg/day for 4 weeks by quantitative RT-PCR; assay type: functional, organism-based; outline: as §2
[20] = test system: Mus musculus; experiment: Toxicity in […] diet-fed apolipoprotein E-deficient C57BL/6J mouse assessed as weight loss at 2 mg/kg/day for 4 weeks; assay type: organism-based; conditions: in vivo, 672 h
Outline: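 Eight-week-old Apoe-/- mice were kept on an HC/HF diet (1.25% cholesterol, 21% fat) for 14 weeks, with 2 mg/kg/day dosing (n = 7) or vehicle (n = 6) in the last 4 weeks. Body weight was recorded every week throughout the experimental period and compared between treated and control groups.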

[21] = target: T6, Peroxisome proliferator-activated receptor gamma (Mus musculus) (UniProt P37238); experiment: Agonist activity at mouse PPAR-gammaexpressed in african green monkey CV-1 cells after 24 hrs by luciferase reporter gene assay; assay type: functional, cell-based
T6 sequence (whole entry): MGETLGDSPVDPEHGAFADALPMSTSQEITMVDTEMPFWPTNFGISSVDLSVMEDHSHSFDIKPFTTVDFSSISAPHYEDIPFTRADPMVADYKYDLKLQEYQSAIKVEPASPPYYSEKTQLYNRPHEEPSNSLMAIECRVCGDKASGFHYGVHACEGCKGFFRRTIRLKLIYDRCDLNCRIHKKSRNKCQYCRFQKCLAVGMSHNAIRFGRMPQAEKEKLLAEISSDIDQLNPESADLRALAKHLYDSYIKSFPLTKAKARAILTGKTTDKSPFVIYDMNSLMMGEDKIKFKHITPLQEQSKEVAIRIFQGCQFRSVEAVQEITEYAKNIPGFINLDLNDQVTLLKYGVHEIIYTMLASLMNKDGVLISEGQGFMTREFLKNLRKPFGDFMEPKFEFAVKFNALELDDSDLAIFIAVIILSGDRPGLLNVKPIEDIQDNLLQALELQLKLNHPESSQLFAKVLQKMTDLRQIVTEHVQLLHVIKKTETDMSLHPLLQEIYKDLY

[22] = target: T7, Peroxisome proliferator-activated receptor delta (Mus musculus, UniProt P35396); experiment: Agonist activity at mouse PPAR-delta expressed in african green monkey CV-1 cells after 24 hrs by luciferase reporter gene assay; assay type: functional, cell-based
T7 sequence (P35396 whole entry): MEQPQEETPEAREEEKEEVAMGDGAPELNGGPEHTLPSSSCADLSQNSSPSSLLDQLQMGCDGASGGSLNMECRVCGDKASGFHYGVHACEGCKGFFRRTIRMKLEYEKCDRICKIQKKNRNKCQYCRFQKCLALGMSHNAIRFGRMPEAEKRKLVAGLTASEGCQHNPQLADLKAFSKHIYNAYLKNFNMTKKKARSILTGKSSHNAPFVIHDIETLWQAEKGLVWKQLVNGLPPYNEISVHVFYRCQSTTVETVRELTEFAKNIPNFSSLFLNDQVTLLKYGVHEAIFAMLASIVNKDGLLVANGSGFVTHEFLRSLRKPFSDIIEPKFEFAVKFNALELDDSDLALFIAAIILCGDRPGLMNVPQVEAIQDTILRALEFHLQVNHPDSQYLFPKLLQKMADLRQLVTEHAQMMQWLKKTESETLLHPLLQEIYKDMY

`Cc1cc([Se]Cc2sc(-c3ccc(C(F)(F)F)c(F)c3)nc2C)ccc1OC(C)(C)C(=O)O` showed an EC50 [1] of 290 nM, an EC50 [2] of 1.8 nM and an EC50 [3] of 24.6 nM.

In the case of `Cc1cc([Se]Cc2sc(-c3ccc(C(F)(F)F)cc3)nc2C)ccc1OC(C)C(=O)O` (stereo unspecified), the EC50 [1] is reported as over 1000 nM, the EC50 [2] is reported as 11 nM and the EC50 [3] is reported as 120 nM.

`Cc1cc([Se]Cc2sc(-c3ccc(C(F)(F)F)cc3)nc2C)ccc1OCC(=O)O` was tested, and the Activity [4] was “Active”, the Activity [5] was “Toxic” and the Activity [6] was “Active”. The Activity [7] was “inactive”, the Activity [8] was “inactive” and the Activity [9] was “Active”. The Activity [10] was “Toxic”, the EC50 [1] was over 1000 nM and the Activity [11] was “inactive”. The Activity [12] was “Non-toxic”, the EC50 [2] was 0.9 nM and the EC50 [3] was over 1000 nM. The Activity [13] was “inactive”, the Activity [14] was 25% and the Activity [15] was “inactive”. The Activity [16] was “Toxic”, the Activity [17] was “inactive” and the Activity [18] was “inactive”. The Activity [19] was “Active”, the Activity [20] was “Non-toxic” and the Activity [21] was “inactive”. It also gave an EC50 [22] of 2.3 nM.

`Cc1cc([Se]Cc2sc(-c3ccc(C(F)(F)F)c(F)c3)nc2C)ccc1OCC(=O)O` was tested, and the EC50 [1] was over 1000 nM, the EC50 [2] was 1 nM and the EC50 [3] was 350 nM.
